The values below come from ChEMBL document CHEMBL3526151, “Reversible disulfide formation of the glutamate carboxypeptidase II inhibitor E2072 results in prolonged systemic exposures in vivo” (Drug Metab Dispos, 2012).

As usually defined, the AUC(0-t) is the area under the concentration-time curve up to a stated or last time point. A word on the Cmax: it is the highest concentration seen after dosing. One may read the AUC(0-inf) as total exposure, with the tail of the curve extrapolated. What is called half-life is the time needed for the level to fall by half in the phase considered. A word on the clearance: it is the rate of elimination divided by the concentration. Broadly, the Tmax is the time from dosing to the highest level. In general, Vd refers to a proportionality between amount in the body and measured concentration, not a real space. The CL/F is clearance divided by bioavailability, as obtained after extravascular dosing.

Series [1] is described as follows: Phase 2 metabolic stability in mouse liver microsomes assessed as compound remaining at 10 uM measured for 1 hr by LC-MS/MS analysis. The following applies: read-out: Stability. Format: ADME. The method, boiled down:
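Glucuronidation in liver microsomes of the named species, 0.5 mg/ml protein, compound at 10 μM final, in 50 mM Tris-HCl pH 7.5 with 8 mM MgCl2 and 25 μg/ml alamethicin. Preincubated at 37°C, then started with 2 mM UDPGA (final); cofactor-free controls run alongside. Duplicate reactions, sampled up to 1 h, quenched with cold acetonitrile plus internal standard; disappearance followed by LC-MS/MS.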

A short description of series [2]: Phase 1 metabolic stability in rat liver microsomes assessed as compound remaining at 10 uM measured for 1 hr by LC-MS/MS analysis in absence of cofactors. The following applies: read-out: Stability. Type of series: ADME. In outline:
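Cofactor-free controls were run for each microsomal incubation: 0.5 mg/ml liver microsomes with 10 µM compound, omitting cofactors, so that cofactor-independent degradation could be measured. Samples were taken up to 1 h, quenched with acetonitrile containing internal standard, and the percent remaining was determined by LC-MS/MS.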

The nature of series [3]: AUC(0 to last) in Sprague-Dawley rat at 10 mg/kg, iv by LC-MS/MS analysis. Type of series: ADME, organism-based. Further details: time 0 - last, dose 10 mg/kg, route intravenous. The following applies: plasma. The method, boiled down:
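Male Sprague-Dawley rats dosed intravenously at 10 mg/kg (n = 6). Blood sampling extended to 7 days into heparin tubes containing NEM. Plasma assayed for parent and homodisulfide by LC-MS/MS, calibration range 1–5000 ng/ml. Noncompartmental analysis, t1/2 = 0.693/λz. Mean ± S.D.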

A short description of series [4]: AUC(0 to last) in Sprague-Dawley rat at 10 mg/kg, iv administered as bolus injection measured under fasted conditions by LC-MS/MS analysis. As to conditions: plasma. Further details: time 0 - last, dose 10 mg/kg, route intravenous. Type of series: ADME, organism-based. In outline:
(§1)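 Male Sprague-Dawley rats (280–330 g), jugular vein cannulated, fasted overnight until 4 h post-dose. Single tail-vein bolus of 0.1, 1, 10 or 30 mg/kg in 50 mM HEPES buffered saline, pH 7.4. Blood drawn 0–24 h into heparin tubes containing NEM. Plasma quantified by LC-MS/MS after NEM derivatization. Noncompartmental analysis: AUClast by linear trapezoidal rule, Cl = dose/AUC0-∞. Mean ± S.D., n = 4–9.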

Series [5] in a line: AUC(0 to last) in Sprague-Dawley rat at 30 mg/kg, iv administered as bolus injection measured under fasted conditions by LC-MS/MS analysis. Format: ADME, organism-based. Further details: time 0 - last, dose 30 mg/kg, route intravenous. As to conditions: plasma. In outline:
as §1

Series [6] is described as follows: Cmax in cynomolgus monkey at 5 mg/kg, po by LC-MS/MS analysis. Type of series: ADME, organism-based, Macaca fascicularis. The following applies: in vivo. Further details: dose 5 mg/kg, route oral. In outline: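 Cynomolgus monkeys (n = 3) received a nominal 5 mg/kg dose in 50 mM HEPES, TCEP-treated to prevent disulfide formation. Dosing was either an IV bolus via cephalic or saphenous vein or oral. Arterial cannula blood was collected into NEM-containing heparinized tubes for up to 9 days and analyzed by LC-MS/MS. Noncompartmental analysis gave t1/2 = 0.693/λz and F% = dose-normalized mean AUCinf p.o./i.v. ×100.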

The nature of series [7]: Cmax in Sprague-Dawley rat sciatic nerve at 10 mg/kg/day, po administered measured per gm of tissue for 5 days by LC-MS/MS analysis. Type of series: ADME, organism-based. Further details: dose 10 mg/kg/day, route oral. The method, boiled down:
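Male Sprague-Dawley rats were dosed orally with 10 mg/kg/day, either once or daily for 5 days; n = 4 per group. Blood was taken by cardiac puncture and liver, kidney, brain and sciatic nerve were collected at 0–8 h post-dose. Tissues were homogenized in PBS containing NEM at equal volume per gram. NEM-derivatized analyte was extracted with methanol and quantified by LC-MS/MS (1–5000 ng/ml). Cmax is the observed value.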

Series [8] is described as follows: AUC(0 to infinity) in Sprague-Dawley rat at 0.1 mg/kg, iv administered as bolus injection measured under fasted conditions by LC-MS/MS analysis. Further details: time infinity, dose 0.1 mg/kg, route intravenous. As to conditions: plasma. Type of series: ADME, organism-based. In outline: as §1
Series [9] is described as follows: Phase 1 metabolic stability in dog liver microsomes assessed as compound remaining at 10 uM measured for 1 hr by LC-MS/MS analysis. Type of series: ADME, Canis lupus familiaris. The following applies: read-out: Stability. In outline: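 Liver microsomes (0.5 mg/ml) were incubated with 10 µM compound (final) in 100 mM potassium phosphate, pH 7.4. An NADPH-regenerating system was present: 1.3 mM NADPH, 3.3 mM glucose 6-phosphate, 3.3 mM MgCl2, 0.4 U/ml G6PDH and 50 µM sodium citrate. Runs were in duplicate, with samples taken up to 1 h and quenched with acetonitrile containing internal standard. Loss of compound was followed by LC-MS/MS.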

A short description of series [10]: Half life in Sprague-Dawley rat at 30 mg/kg, po administered via gavage measured under fasted conditions by LC-MS/MS analysis. Format: ADME, organism-based. The following applies: in vivo. Details: dose 30 mg/kg, route oral.
A short description of series [11]: Clearance in Sprague-Dawley rat at 30 mg/kg, iv administered as bolus injection measured under fasted conditions by LC-MS/MS analysis. Format: ADME, organism-based. As to conditions: in vivo. Details: dose 30 mg/kg, route intravenous. In outline: as §1
A short description of series [12]: Tmax in cynomolgus monkey at 5 mg/kg, po by LC-MS/MS analysis. Format: ADME, organism-based, Macaca fascicularis. Further details: dose 5 mg/kg, route oral. The following applies: in vivo. In outline:
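Cynomolgus monkeys (n=3) dosed at 5 mg/kg nominal, TCEP-treated 50 mM HEPES solution, either as i.v. bolus (cephalic or saphenous vein) or orally. Arterial cannula blood into heparin/NEM tubes for up to 9 days. Plasma parent and homodisulfide measured by LC-MS/MS; Tmax observed.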

Series [13] can be described thus: AUC(0 to infinity) in Sprague-Dawley rat at 10 mg/kg, po administered via gavage measured under fed conditions by LC-MS/MS analysis. Type of series: ADME, organism-based. As to conditions: plasma. Details: time infinity, dose 10 mg/kg, route oral. In outline:
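Nonfasted male Sprague-Dawley rats given a single 10 mg/kg oral dose in 50 mM HEPES buffered saline, pH 7.4. Plasma collected 0.25–24 h into heparin/NEM tubes and assayed by LC-MS/MS. Noncompartmental parameters derived, including Cl/F and Vd/F. Mean ± S.D., n = 6–9.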

Series [14] in a line: Volume of distribution in Sprague-Dawley rat at 10 mg/kg, iv administered as bolus injection measured under fasted conditions by LC-MS/MS analysis. Format: ADME, organism-based. Further details: dose 10 mg/kg, route intravenous. As to conditions: in vivo. The method, boiled down:
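Jugular-cannulated male Sprague-Dawley rats, 280–330 g, fasted overnight to 4 h post-dose. Single dose in 50 mM HEPES-buffered saline pH 7.4, by oral gavage or as tail-vein i.v. bolus. Blood into heparin/NEM tubes at 0–24 h. Plasma measured by LC-MS/MS; noncompartmental analysis; Tmax observed; Vd = dose/(AUCinf·λz).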

Series [15] is described as follows: Protein binding in Sprague-Dawley rat serum at 10 uM after 1 hr by LC-MS/MS analysis. Type of series: ADME, cell-free. The following applies: read-out: PB (converted). The method, boiled down: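 Serum from the named species spiked to 10 μM and held 1 h at 37°C, then ultrafiltered through a 5000 Da cutoff device (45 min, 37°C, 1800g). Filtrate and unfiltered serum extracted and measured by LC-MS/MS; % bound = 100 − (Cu/Cs × 100).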

The nature of series [16]: Half life in Sprague-Dawley rat at 10 mg/kg, iv administered as bolus injection measured under fasted conditions by LC-MS/MS analysis. Type of series: ADME, organism-based. Details: dose 10 mg/kg, route intravenous. The following applies: in vivo.
The nature of series [17]: Apparent oral clearance in Sprague-Dawley rat at 1 mg/kg, po administered via gavage measured under fasted conditions by LC-MS/MS analysis. Type of series: ADME, organism-based. Details: dose 1 mg/kg, route oral. The following applies: in vivo. In outline: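 Fasted male Sprague-Dawley rats (280–330 g) received 0.1, 1, 10 or 30 mg/kg by oral gavage in 50 mM HEPES buffered saline, pH 7.4. Blood drawn at 0.25–24 h into heparin/NEM tubes; plasma analyzed by LC-MS/MS. Cmax taken as observed. AUC by linear trapezoidal rule with extrapolation by λz. Cl/F and Vd/F reported. Mean ± S.D., n = 4–9.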

Bounds are passed on as bounds.

As to `O=C(O)c1cccc(-c2cccc(CCS)c2C(=O)O)c1`, the remaining at 1 h, 10 µM in series [1], in series [2] and in series [9] was over 90% throughout. Further, the AUC(0-t) in [3] was determined as 86.7 µg·h/mL; in [4], 90.2 µg·h/mL; in series [5] it was 202 µg·h/mL. Further, the Cmax in series [6] is 10.5 µg/mL; in series [7], 165 ng/g. Besides, the AUC(0-inf) in series [8] worked out at 1.97 µg·h/mL; in series [13] it was 37.1 µg·h/mL. The values for the half-life in series [10] and in [16] were 3.15 h and 3.55 h, respectively. Also, the clearance in series [11] was 0.18 L/h/kg. For the same compound, the Tmax in series [12] is 0.42 h. This compound came in with a Vd in series [14] of 1.43 L/kg. Further, the fraction unbound at 1 h, 10 µM in [15] was 0.025. In series [17], the CL/F is 0.33 L/h/kg.
